# B2AR ag: agonists of human beta-2 adrenergic receptor inducing internalization. P07550. Am2.2-beta2AR cells, FAP receptor internalization, flow cytometry. response, % (concentration not given with the values). 340,000 compounds, 0.43% hits. AID 504454;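 active = response above a set limit, near 3 SD of response in nonfluorescent compounds, cut at about 42% in these data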
# Target sequence (P07550 whole entry, looked up): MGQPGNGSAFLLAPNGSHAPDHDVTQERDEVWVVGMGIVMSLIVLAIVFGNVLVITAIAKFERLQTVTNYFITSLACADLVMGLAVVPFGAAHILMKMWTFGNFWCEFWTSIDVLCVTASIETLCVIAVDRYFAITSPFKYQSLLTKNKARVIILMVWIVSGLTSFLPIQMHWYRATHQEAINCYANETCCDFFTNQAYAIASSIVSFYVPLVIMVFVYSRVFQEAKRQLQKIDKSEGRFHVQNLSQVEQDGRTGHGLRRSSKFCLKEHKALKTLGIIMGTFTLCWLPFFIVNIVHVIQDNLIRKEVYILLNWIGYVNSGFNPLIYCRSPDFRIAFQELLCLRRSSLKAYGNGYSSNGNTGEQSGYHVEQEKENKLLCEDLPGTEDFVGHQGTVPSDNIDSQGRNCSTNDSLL
# MDM2 E3 inh: inhibitors of human Mdm2 E3 ubiquitin ligase; Q00987; cell-based MDM2 ubiquitination luciferase reporter, 2 h; 0 = plate control, 100 = twice control, blank-subtracted; signal enhancement, % at 5 µM; 210,000 compounds, 0.11% hits; AID 1230;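 active = signal enhancement of 30% or more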;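 note: luminescence tracks abundance of the self-degrading MDM2-luciferase fusion protein; higher signal means inhibition of MDM2 E3 ligase activity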
#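 system = mammalian cells stably expressing self-ubiquitinating, self-degrading MDM2 E3–luciferase fusion | quantity = 2000 cells per well seeded | incubation = 4 h cell settling then 2 h compound exposure, 37 °C | signal = SteadyLite luminescence, 15 min reagent step | benchmarks = plate control and blank wells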
# zVAD death inh: L929 zVAD cell death inhibition. L929 zVAD necroptosis rescue, ATP luminescence, 24 h; with zVAD 60 µM. viability rescue, % at 10 µM. 220,000 compounds, 0.38% hits. AID 1377;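 active = activation, scaled between plate controls, above about 75%, limit read from the data; inactive = activation under that limit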;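 note: 0% = zVAD with DMSO and 100% = DMSO alone without zVAD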
# Dynein cargo inh: dynein cargo transport inhibition | z-score, hits read low | 3617.4 mouse cells, GR-EGFP nuclear translocation imaging; test concentration mostly 20 µM; stimulated with dexamethasone, 1 µM; stronger effect = lower value | 220,000 compounds, 0.47% hits;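 active = plate z-score of nuclear minus cytoplasmic receptor signal below a set negative limit, without overly bright fluorescence or cell loss, cut at about -3.5 in these data, passing the limit was not always enough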;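 note: z-score of nuclear minus cytoplasmic ring GR-EGFP intensity difference per well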
#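 Schedule: 48 h induction, then 1 h compound, then 30 min agonist, 37 °C. Buffer or medium: tetracycline-free induction medium containing charcoal-stripped FBS. Reagent: 1.0 µM final dexamethasone stimulus. Evaluation: nuclear versus cytoplasmic GR-EGFP signal, averaged per well. Signal: high-content fluorescence imaging after fixation.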
# TNF necrop inh: TNF-alpha cell death inhibition in Jurkat FADD-/- cells. activation (protection from cell death), % at 10 µM. Jurkat FADD-/- TNF necroptosis rescue, ATP luminescence, 24 h; 0 = TNF only, 100 = no-TNF cells. AID 463075. 220,000 compounds, 0.068% hits;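 active = activation, meaning protection from cell death, of at least 50% relative to plate controls; inactive = activation below 50%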;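 note: necroptosis triggered by 40 ng/mL TNF-alpha added together with compound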
# Dynein confirm: dynein cargo transport inhibition, confirmation; 1,000 compounds, 69% hits; calls only at 20 µM; AID 463116; 3617.4 GR-EGFP nuclear translocation imaging, dexamethasone-induced; shares compounds with Dynein cargo inh;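 active = inhibition of receptor movement into the nucleus at or above a set limit in both runs, with normal cell brightness and cell count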;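 note: dexamethasone at 1 µM final in well for 30 min; nuclear minus cytoplasmic GR-EGFP mean intensity difference in channel 2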
# An asterisk follows results filed as active; i = inactive; nt = no result shown; + = active, no number. This is a sample that favours compounds with a hit; in the whole collection about 0.97% have one here.
SMILES,B2AR ag,MDM2 E3 inh,zVAD death inh,Dynein cargo inh,TNF necrop inh,Dynein confirm
COc1nc(OC)nc(Oc2ccc(Cl)cc2[N+](=O)[O-])n1,0,-2,-1,0.66,-1,nt
COc1ccc(-c2nc(-c3ccccc3)ncc2S(C)(=O)=O)cc1,-7,-17,1,-0.58,0,nt
CN(Cc1ccccc1)C(=O)CN1CCN(C(c2ccccc2)c2ccccc2)CC1,7,-2,0,0.14,0,nt
Cc1cccnc1NC(=S)NCCc1ccccc1,6,3,0,0.53,0,nt
CC(C)(C)NC(=O)Cn1nnc(-c2ccc(S(C)(=O)=O)cc2)n1,4,-10,0,-0.28,1,nt
COc1ccc(-c2c(C#N)c(N)nc3sc(C(=O)c4ccccc4)c(N)c23)cc1,-6,-9,0,-3.9,6,i
CCOC(=O)c1c(N)nn(C(=O)C(C)(C)C)c1-c1ccccc1,-6,-1,0,-0.23,-1,nt
O=C(/C=C/c1ccc(O)c(O)c1)c1ccccc1O,14,-31,10,-5.4*,-20,+
CCc1cccc2cc3c(N)c(C(=O)Nc4ccc(S(=O)(=O)N5CCCC5)cc4)sc3nc12,-157,6,19,-6.6,4,i
N=C(N)SCc1ccc(Cl)cc1Cl,8,12,1,-1.2,3,nt
CCCCCCc1cc2cc(-c3nnc(-c4ccccc4O)o3)c(=O)oc2cc1O,nt,-25,4,-5.6,-12,+
COCCN(C(=S)Nc1ccccc1OC)C1CCN(C(C)=O)CC1,1,-8,0,-0.16,3,nt
O=C(/C=C/c1ccc(F)cc1)c1ccccc1Br,13,-2,0,-5.7*,3,+
Clc1ncnc2scc(-c3ccc(Br)cc3)c12,6,-7,-1,-4.5*,-7,+
CCN(CC)c1ccc(/C=C/C(=O)c2ccc(Br)cc2)cc1,nt,-10,1,-6.9,1,+
COc1ccc(NC(=O)/C(Cl)=C(/Cl)S(=O)(=O)Cc2ccccc2)cn1,37,-10,0,-5.6*,-14,+
COC(=O)C1=C(C)N(Cc2ccc(C)cc2)C(=O)/C1=C\c1cc(OC)c(OC)c(OC)c1,16,0,1,-3.5*,3,+
CC(=O)n1cc(N(C(=O)CCl)c2ccc(C)cc2)c2ccccc21,-162,-13,60,-6*,-32,+
CCOC(=O)C(=Cc1cc(=O)c(OC)co1)C(=O)OCC,15,2,-1,-4*,15,+
CCCN1C/C(=C/c2ccc3c(c2)OCO3)C(=O)/C(=C/c2ccc3c(c2)OCO3)C1,24,8,2,-4.6*,-11,+
N#C/C(=C(/O)COC(=O)c1ccc(Cl)c(S(=O)(=O)N2CCOCC2)c1)c1nc2ccccc2[nH]1,-3,-10,16,0.25,4,nt
COC(CN(C(=O)CCl)C(C(=O)NC1CCCC(C)C1C)c1ccc(C)cc1)OC (stereo unspecified),8,-13,1,-4.3*,0,+
CCOc1ccc(CN(C)C(=O)CCNC(=O)c2ccco2)cc1,8,nt,nt,nt,nt,nt
COc1ccc(C2CC(c3cccs3)=NN2c2ccc(C=O)cc2)cc1 (stereo unspecified),nt,-10,1,-9.6,1,i
CCOc1ccc(CN(C)C(=O)CCl)cc1,-7,-18,-1,-5.6*,-13,+
SMILES,B2AR ag,MDM2 E3 inh,zVAD death inh,Dynein cargo inh,TNF necrop inh,Dynein confirm
CCCn1c(N)c(N(CCOC)C(=O)c2ccc(F)cc2)c(=O)[nH]c1=O,3,nt,nt,nt,nt,nt
Cc1c(Cl)c([N+](=O)[O-])nn1CCCC(=O)Nc1sc2c(c1C#N)CCC2,4,4,0,0.12,-3,nt
CCNc1ccc(Br)cc(C(=O)/C=C/c2ccc(Cl)cc2Cl)c1=O,-97,4,0,-5.4,-10,+
CCC(=O)N1CCN(c2ccc(NC(=O)c3ccc([N+](=O)[O-])o3)cc2Cl)CC1,24,8,27,-5*,-12,+
CC(C)c1ccc(S(=O)(=O)N2CCC(C(=O)NCc3ccco3)CC2)cc1,0,nt,nt,nt,nt,nt
COc1cccc(/C=C/C(=O)c2cccc([N+](=O)[O-])c2)c1OC,17,3,0,-5.3*,-5,+
